Bioassay records: PubChem BioAssay, several laboratories
Only a selection was taken, and hits are over-represented in it overall.
UPR XBP1 act: adaptive UPR (XBP1) activation; CHO-XBP1 luciferase reporter, IRE1-XBP1 UPR activation, luminescence; percent of tunicamycin response, DMSO as zero; 0.33% of 330,000 active; activation, % at 20 µM;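 active = versus positive control, 20 µM dose yields 30% or more activation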
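Assay system: IRE1-XBP1 luciferase reporter CHO line. Input: 1000 cells/well. Buffer or medium: F12 with 10% serum. Doses: 20 µM, 1% DMSO. Times: overnight seeding at 37 °C, 6 h compound treatment at 37 °C. Technique: Steady-Glo luciferase glow luminescence, 10 min after reagent addition.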
CHOP inhibitor: CHOP inhibition in unfolded protein response. CHO-K1 CHOP-promoter luciferase, tunicamycin-induced, 15-18 h. AID 2732. inhibition, % at 10 µM. 3.8% of 220,000 active;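 active = compounds that reduced the stress-induced luciferase reporter signal by more than about 70% of percent inhibition, limit read from the data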
A1 inh: inhibitors of the anti-apoptotic protein A1, read as caspase activation | caspase activation, % (concentration not given with the values) | 0.066% of 330,000 active | AID 2462 | MEF A1-2A-BIM cells, Caspase-Glo 3/7 luminescence, 3 h; percent of clofoctol response, vehicle zero;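 active = over half of replicate activation scores above 10%, or exactly half above 10 with the replicate mean above 10; inconclusive = replicate mean below 10 yet half the replicates above 10; inactive = over half of replicates below 10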
UPR CHOP act: activators of apoptotic arm of unfolded protein response (CHOP); CHO-CHOP luciferase reporter, UPR activation, luminescence; percent of tunicamycin response over DMSO baseline; activation, % at 10 µM; 0.34% of 330,000 active;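 active = at 10 µM dose, activation of 40% or more, normalized to positive control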
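Assay system: CHO cells with stable CHOP pathway luciferase reporter; Buffer or medium: F12 plus 10% serum; Times: 16-18 h cell attachment, then 6 h compound exposure, 37 °C; Signal: luciferase luminescence; Read-out basis: percent activation relative to tunicamycin control; Control set: tunicamycin high control, DMSO low control.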
Large screens that a line does not name were inactive.

CC1(c2ccc3noc(-c4cccc(F)c4)c3c2)OCCO1	none
CCOc1ccc(-c2nnc(NC(=O)Cc3cc(OC)c(OC)c(OC)c3)o2)cc1	none (no result: CHOP inhibitor)
CCCCN(Cc1ccccc1)C(=O)CCN1C(=O)C2C3C=CC(C3)C2C1=O (stereo not drawn)	none
Cc1ccnc(NC(=O)Cn2c(=O)oc3cc(S(=O)(=O)N4CCCC4)ccc32)c1	none (no result: CHOP inhibitor)
CC(C)OC(=O)c1ccc(NC(=O)c2cccc(-n3cnnn3)c2)cc1	none (no result: CHOP inhibitor)
CCc1ccc(OCC(=O)N/N=C(\C)c2ccc(OC(F)F)cc2)cc1	CHOP inhibitor 78.3
COC(=O)CSC1=NS(=O)(=O)c2ccccc21	none
COc1cccc(-n2c(SCC(=O)Nc3cc(C)on3)nc3ccccc3c2=O)c1	none
CC(=O)OCCNc1cc(Sc2nc3ccccc3[nH]2)c2nonc2c1[N+](=O)[O-]	CHOP inhibitor 107 (no result: UPR XBP1 act, UPR CHOP act)
CC(C)c1ccc(OCC(=O)Nc2c3c(nn2C(C)(C)C)CS(=O)(=O)C3)cc1	none (no result: CHOP inhibitor)
CC(=O)Nc1cc2ccccc2oc1=O	none
CCc1nnc(NC(=O)[C@@H](NC(=O)c2cccc(S(=O)(=O)N(CC)CC)c2)C(C)C)s1	CHOP inhibitor 83
Cc1ccc(S(=O)(=O)N2CCN(c3nc4ccccc4nc3-n3nc(C)cc3C)CC2)cc1	CHOP inhibitor 73
CC1(C)CC(=O)C(C=Nc2ccc(O)c(N=CC3=C(O)CC(C)(C)CC3=O)c2)=C(O)C1	none
CC(C)(C)N/N=C1\CC(c2ccccc2)Oc2ccccc21 (stereo not drawn)	CHOP inhibitor 72.9
Cc1ccc(Cn2ccc(NC(=O)c3cc(CC(C)C)on3)n2)cc1	CHOP inhibitor 76
O=C(O)CCCn1cc(NC(=O)COc2ccc([N+](=O)[O-])cc2)cn1	none
COc1ccc(Cl)cc1NC(=O)NCc1ccc2c(c1)OCO2	none (no result: CHOP inhibitor)
COc1cccc(-c2cc(C(=O)Nc3c(C)nn(Cc4ccccc4C)c3C)no2)c1	CHOP inhibitor 70
Cc1c(OC(C)C(=O)N2C[C@H]3C[C@@H](C2)c2cccc(=O)n2C3)ccc2c3c(c(=O)oc12)CCCC3 (stereo partly drawn)	none (no result: CHOP inhibitor)
CCN(CC(=O)Nc1ccc2c(c1)CCC2)Cc1nc2ccccc2c(=O)[nH]1	CHOP inhibitor 71
CCCc1cc(C(=O)OC)c(NC(=O)OCC)s1	CHOP inhibitor 74
c1ccc(C2C/C(=N\N3CCOCC3)c3ccccc3O2)cc1 (stereo not drawn)	none
CC1CC(C)CN(CCOc2ccccc2-c2ccccc2)C1 (stereo not drawn)	CHOP inhibitor 93
COc1ccccc1N(CCC#N)C(=S)Nc1ccc(S(=O)(=O)N2CCOCC2)cc1	none (no result: CHOP inhibitor)
O=c1oc2ccccc2c2c1C(c1ccc(Cl)cc1)Nc1ccc3ccccc3c1-2 (stereo not drawn)	none
CCOC(=O)c1cccc(NC(=O)Nc2ccc(OCC)cc2)c1	none
Cc1ccc(NC(=O)c2sccc2SCc2cccc(C(F)(F)F)c2)cc1	CHOP inhibitor 80
COc1ccccc1NC(=O)c1cc2n(n1)C(C(F)(F)F)CC(c1ccc3c(c1)OCO3)N2 (stereo not drawn)	CHOP inhibitor 88
Cc1ccc2nc(C)cc(Nc3ccc([N+](=O)[O-])cc3)c2c1	CHOP inhibitor 104 (no result: UPR XBP1 act, UPR CHOP act)
Cc1ccc(SC(C)C(=O)Nc2ccncc2)cc1 (stereo not drawn)	none (no result: A1 inh)
CCOC(=O)C1=C(CSc2nc3ccccc3s2)NC(=O)NC1c1cccc([N+](=O)[O-])c1 (stereo not drawn)	CHOP inhibitor 78
CCc1cc(-c2[nH]ncc2-c2ccc(OC)cc2)c(O)cc1O	none (no result: CHOP inhibitor)
Cc1ccc(C(=O)NNC(=O)COC(=O)COc2ccccc2C#N)cc1	none (no result: CHOP inhibitor, A1 inh)
O=S(=O)(c1ccc(F)cc1)N1CCN(CC2CC3C=CC2C3)CC1 (stereo not drawn)	none (no result: CHOP inhibitor)
COc1ccc(/C=N/n2c(=O)[nH]c3c([nH]c4ccc(C)cc43)c2=O)cc1CN1CCOCC1	none (no result: UPR XBP1 act, A1 inh, UPR CHOP act)
COc1ccc(C(=O)NCC(C)(C)SCc2c(C)cc(C)cc2C)cc1	CHOP inhibitor 73
Cc1ccc(NC(=O)COc2ccc3c(c2)CCC3)nc1	none (no result: CHOP inhibitor)
Cc1ccc(NC2=NCC(Cc3ccc(Br)cc3)S2)cc1 (stereo not drawn)	CHOP inhibitor 74
CC(C)=C1C2CCC1C1C(=O)N(NC(=O)COc3ccc(Cl)c(C)c3)C(=O)C21 (stereo not drawn)	CHOP inhibitor 71.3
COC(=O)c1oc2ccc(Br)cc2c1NC(=O)CCCN1C(=O)c2ccccc2C1=O	CHOP inhibitor 94.7
Cc1onc(-c2ccccc2)c1NC(=O)N(CCC#N)Cc1ccccc1	none
Cc1noc(C)c1C(=O)Nc1nc(C23CC4CC(CC(C4)C2)C3)cs1	CHOP inhibitor 83.1
Cc1ccc(C(=O)N/N=C/c2ccc([N+](=O)[O-])s2)cc1	CHOP inhibitor 70
CCCn1cc(S(=O)(=O)c2ccccc2)c(=O)c2cc(CC)ccc21	none (no result: CHOP inhibitor)
CCOC(=O)NC(NCCc1ccccc1)(C(F)(F)F)C(F)(F)F	CHOP inhibitor 70
C=CCn1c(SCc2nc3ccccc3c(=O)[nH]2)nnc1-c1cc2cc(Cl)ccc2o1	CHOP inhibitor 83
